ZTA counter: counter-screen for EBNA-1 inhibitors: inhibitors of Epstein-Barr virus ZTA; 320,000 compounds, 0.15% hits; ZTA-DNA binding, fluorescence polarization; P03206; inhibition, % at 11 µM; in the data active = inhibition above about 33%
Target sequence (P03206 whole entry, looked up): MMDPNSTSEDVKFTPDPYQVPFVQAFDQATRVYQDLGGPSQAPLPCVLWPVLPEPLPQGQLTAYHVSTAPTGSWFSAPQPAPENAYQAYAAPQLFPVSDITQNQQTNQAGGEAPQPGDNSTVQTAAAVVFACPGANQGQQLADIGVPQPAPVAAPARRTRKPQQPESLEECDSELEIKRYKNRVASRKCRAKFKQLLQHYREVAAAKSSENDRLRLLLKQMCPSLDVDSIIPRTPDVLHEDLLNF
ALR H2O2 inh: inhibitors of human ALR sulfhydryl oxidase, primary screen, biochemical, H2O2 detection, HRP-luminol luminescence, single point; FAD-linked sulfhydryl oxidase ALR (Homo sapiens), P55789; purified ALR, DTT oxidation; inhibition, % (no concentration beside the values); 290,000 compounds, 3.8% hits; AID 485317, 2010;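 active = mean replicate inhibition above about 79%, with every replicate also reaching it, limit read from the data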
Target sequence (P55789 whole entry, looked up): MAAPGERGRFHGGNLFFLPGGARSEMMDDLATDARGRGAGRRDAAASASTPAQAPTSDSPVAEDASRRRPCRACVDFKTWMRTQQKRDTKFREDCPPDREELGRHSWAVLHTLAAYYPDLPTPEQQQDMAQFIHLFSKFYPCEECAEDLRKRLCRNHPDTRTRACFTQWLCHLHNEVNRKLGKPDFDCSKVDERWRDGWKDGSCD
NS3 helicase inh: inhibitors of HCV NS3 helicase, primary screen, biochemical, Cy5 molecular beacon fluorescence | Hepatitis C virus NS3 helicase | NS3 helicase DNA unwinding | inhibition, % at 10.9 µM | 290,000 compounds, 0.56% hits;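 active = inhibition above the mean of all tested compounds plus 3 SD, set per campaign, cut at about 35% in these data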;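 note: 0% = DMSO wells and 100% = thioflavine S control wells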
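test system = hepatitis C virus NS3 helicase domain fragment enzyme | reagent = annealed dual-labelled DNA beacon duplex, ATP-started | times = 1 h at 25 °C | detection = Cy5 fluorescence, 0 and 60 min reads | read-out basis = percent inhibition from t60/t0 fluorescence ratio | control set = DMSO and thioflavine S | replication = one well per compound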
M18AAP inhibitor: PfM18AAP inhibitors, malaria aminopeptidase, primary screen, biochemical, QFRET, recombinant enzyme; M18 aspartyl aminopeptidase (Plasmodium falciparum 3D7); H-Glu-NHMec fluorogenic cleavage; inhibition, % at 7.35 µM; 290,000 compounds, 1.2% hits;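 active = inhibition above the campaign mean inhibition over all tested compounds plus 3 SD, cut at about 28% in these data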;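 note: 0% = plate median of test compound wells and 100% = 2 mM ZnCl2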
core dimer inh: inhibitors of HCV core protein dimerization, primary screen, biochemical, TR-FRET, high-throughput; TR-FRET GST/Flag-core106 dimerization, 1536-well; inhibition, % at 5 µM; 300,000 compounds, 0.33% hits; AID 1899, 2009;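 active = inhibition above the mean of all tested compounds plus 3 SD, set per screening campaign, cut at about 45% in these data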
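Assay system – GST-tagged and Flag-tagged HCV core protein residues 1-106 · Quantity – core106 proteins, GST 13.5 nM and Flag 17 nM · Benchmarks – unlabelled core106 and no-GST-core106 wells · Read-out basis – percent inhibition of core106 dimerization signal · Detection – time-resolved FRET, ex 340 nm, em 617 and 671 nm · Schedule – 4 h at 22.5 °C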
EBNA-1 inh: EBNA-1 DNA-binding inhibitors, primary screen, biochemical, fluorescence polarization. inhibition, % at 14.8 µM. 300,000 compounds, 0.34% hits; in the data active = inhibition above about 28%
An asterisk follows results filed as active; nt = no result given. An excerpt weighted towards active compounds, which were near 5.2% of everything screened.

SMILES	ZTA counter	ALR H2O2 inh	NS3 helicase inh	M18AAP inhibitor	core dimer inh	EBNA-1 inh
O=C(O)CCC(=O)c1ccc2ccc3cccc4ccc1c2c34	5	87*	10	-1	-8	3
Cc1ccc(C)c(OCC(=O)Nc2cc(NC(=O)COc3cc(C)ccc3C)cc(C(=O)O)c2)c1	12	6	-39	0	15	-8
CC(=O)Nc1ccc(S(=O)(=O)Nc2ccc(-n3cnnn3)cc2)cc1	2	1	nt	nt	nt	nt
Cc1cccc(N(C(=O)c2ccco2)C(C(=O)NC2CCCC2)c2ccco2)c1C (stereo not drawn)	nt	nt	23	10	nt	nt
Cn1c(=O)c2c(ncn2CC(=O)Nc2nc(-c3ccccc3Cl)cs2)n(C)c1=O	-9	-16	-5	-7	0	27*
Cc1ccc2oc(=O)c(/C=C(\O)c3sc(C)nc3C)nc2c1	3	nt	9	29*	-5	-5
COc1ccc(NC(=S)Nc2ccc3snnc3c2)cc1	-1	97*	-8	30*	0	1
CCN(CC)S(=O)(=O)c1cccc(NC(=O)CSc2nnc(N)s2)c1	6	99*	-2	2	0	6
CC1(c2ccc(OC(F)F)cc2)NC(=O)N(CC(=O)N2CCN(C(=O)c3ccco3)CC2)C1=O (stereo not drawn)	7	-3	nt	nt	nt	nt
OCCOc1ccc(CN2CCN(CCCc3ccccc3)C(CCO)C2)cc1 (stereo not drawn)	nt	16	15	-6	nt	nt
CC(Sc1ccc(Cl)cc1)C(=O)NNC(=O)c1ccco1 (stereo not drawn)	nt	10	nt	nt	nt	nt
CCOC(=O)/C(=N/Nc1ccccc1)c1csc(Nc2ccccc2)n1	-2	-6	-7	13	0	2
C/C=C\C=C/C(=O)Nc1cccc(C2=NOC3(C2)C[C@@H](C(N)=O)N(C(=O)/C=C/CC)C3)c1 (stereo partly drawn)	8	-4	nt	nt	53*	10
NC(=O)c1ccc(-c2ccc(Br)cc2)o1	-8	98*	-2	-11	4	0
Cc1ccc(NC(=O)COc2ccc(/C(N)=N/O)cc2)cc1C	13	99*	-4	6	2	3
CC(=O)NC1C(=O)N=C(SCC(=O)NC(C)c2ccccc2)NC1=O (stereo not drawn)	3	8	0	14	0	10
O=S(=O)(/N=C(/Nc1ccc(F)cc1F)c1ccccc1)c1ccccc1	12	nt	3	9	2	4
Cc1cc(NS(=O)(=O)c2ccc(NC(=O)CSc3nc4ncc(Cl)cc4[nH]3)cc2)nc(C)n1	7	100*	2	3	8	1
CSc1nc2ccc3nc(NC(=O)c4ccc(Cl)s4)sc3c2s1	-3	91*	4	5	-1	9
O=C(Cc1cccs1)N/N=C\c1ccc(O)cc1	-2	98*	5	-17	11	-5
O=C1CCCC2=C1C(c1ccc(Br)cc1)c1c([nH]c(=S)[nH]c1=O)N2 (stereo not drawn)	5	83*	20	16	-2	9
Nc1nonc1NC(=O)CSc1nc2ccccc2s1	0	98*	-2	-5	-1	-2
COc1cc(/C=C/C(=O)OCC(=O)NNC(=O)c2cc(Cl)ccc2OC)ccc1O	nt	19	nt	nt	nt	nt
Cc1ccc(SC2CC(=O)N(c3ccc4c(c3)OCCO4)C2=O)cc1 (stereo not drawn)	0	98*	0	-18	-1	-15
CCc1cc2c(=O)oc(-c3ccc(Br)cc3)nc2s1	nt	nt	23	8	nt	nt
SMILES	ZTA counter	ALR H2O2 inh	NS3 helicase inh	M18AAP inhibitor	core dimer inh	EBNA-1 inh
O=C(O)CCCn1c(O)c(C=C2N=c3ccccc3=N2)sc1=S	-17	0	8	-2	-7	5
Cc1ccc(NC(=O)CN(C)C(=O)c2cccc(S(=O)(=O)NCc3ccco3)c2)cc1	-8	-4	nt	nt	nt	nt
COc1ccc(CCNC(=O)CS(=O)Cc2nc(-c3ccccc3Cl)oc2C)cc1OC (stereo not drawn)	1	98*	6	1	0	-4
CCc1cccc(NC(=O)CSCc2nc3sc(C)c(C)c3c(=O)[nH]2)c1	13	0	nt	nt	nt	nt
O=C(NCc1ccccc1)c1ccc2nc(-c3ccco3)c(-c3ccco3)nc2c1	9	-25	24	14	73*	17
Cc1ccccc1-c1nc(CS(=O)CC(=O)NCCN2CCOCC2)c(C)o1 (stereo not drawn)	6	99*	12	1	-17	3

Screens deposited in PubChem by several laboratories.
